# Experimental data as given in ChEMBL document CHEMBL4118285, “Synthesis and antibacterial activity of novel ketolides with 11,12-quinoylalkyl side chains” (2018).
# Experiments:
# Format in all cases: functional
# Staphylococcus aureus [1] = assay: Antibacterial activity against methicillin-sensitive Staphylococcus aureus 11B122 by broth microdilution method
# Method in brief: (§1)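 MICs were determined by broth microdilution following CLSI recommendations, with clarithromycin and telithromycin run as reference antibiotics.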
# Staphylococcus aureus [2] = assay: Antibacterial activity against methicillin-resistant Staphylococcus aureus 11B117 by broth microdilution method
# Method in brief: (§2)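 MIC values were determined by broth microdilution following Clinical and Laboratory Standards Institute (CLSI) recommendations.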
# [3] = system: Staphylococcus epidermidis; assay: Antibacterial activity against methicillin-sensitive Staphylococcus epidermidis 11X315 by broth microdilution method; method in brief: as §2
# [4] = system: Staphylococcus epidermidis; assay: Antibacterial activity against methicillin-resistant Staphylococcus epidermidis 11C176 by broth microdilution method; method in brief: as §2
# Streptococcus pneumoniae [5] = assay: Antibacterial activity against erythromycin-sensitive Streptococcus pneumoniae 11G364 by broth microdilution method; method in brief: as §1
# Streptococcus pneumoniae [6] = assay: Antibacterial activity against erythromycin-resistant Streptococcus pneumoniae 11 J011 by broth microdilution method; method in brief: as §2
# Streptococcus pyogenes [7] = assay: Antibacterial activity against erythromycin-sensitive Streptococcus pyogenes 11L264 by broth microdilution method; method in brief: as §1
# Streptococcus pyogenes [8] = assay: Antibacterial activity against erythromycin-resistant Streptococcus pyogenes 11 N369 by broth microdilution method; method in brief: as §2
# Haemophilus influenzae [9] = assay: Antibacterial activity against azithromycin-sensitive Haemophilus influenzae 11P042 by broth microdilution method; method in brief: as §1
# Haemophilus influenzae [10] = assay: Antibacterial activity against azithromycin-resistant Haemophilus influenzae 11Q373 by broth microdilution method; method in brief: as §2
# Staphylococcus aureus [11] = assay: Antibacterial activity against methicillin-sensitive Staphylococcus aureus ATCC 29213 by broth microdilution method; method in brief: as §1
# Staphylococcus aureus [12] = assay: Antibacterial activity against methicillin-resistant Staphylococcus aureus ATCC 33591 by broth microdilution method; method in brief: as §2
# [13] = system: Staphylococcus epidermidis; assay: Antibacterial activity against methicillin-sensitive Staphylococcus epidermidis ATCC 12228 by broth microdilution method; method in brief: as §1
# [14] = system: Staphylococcus epidermidis; assay: Antibacterial activity against methicillin-resistant Staphylococcus epidermidis 13-3 by broth microdilution method; method in brief: as §2
# Streptococcus pyogenes [15] = assay: Antibacterial activity against […] Streptococcus pyogenes 12-8 by broth microdilution method; method in brief: as §1
# Streptococcus pyogenes [16] = assay: Antibacterial activity against methicillin-resistant Streptococcus pyogenes 12-1 by broth microdilution method; method in brief: as §2
# Moraxella catarrhalis [17] = assay: Antibacterial activity against clarithromycin-sensitive Moraxella catarrhalis 12-1 by broth microdilution method; method in brief: as §1
# Klebsiella pneumoniae = assay: Antibacterial activity against extended spectrum beta-lactamases producing Klebsiella pneumoniae ATCC 700603 by broth microdilution method; method in brief: as §1
# Moraxella catarrhalis [18] = assay: Antibacterial activity against clarithromycin-resistant Moraxella catarrhalis 12-2 by broth microdilution method; method in brief: as §2
# Escherichia coli = assay: Antibacterial activity against extended spectrum beta-lactamases non-producing Escherichia coli ATCC 25922 by broth microdilution method; method in brief: as §1
# Pseudomonas aeruginosa = assay: Antibacterial activity against Pseudomonas aeruginosa ATCC 27853 by broth microdilution method; method in brief: as §1
Compound,MIC (Staphylococcus aureus [1]),MIC (Staphylococcus aureus [2]),MIC [3],MIC [4],MIC (Streptococcus pneumoniae [5]),MIC (Streptococcus pneumoniae [6]),MIC (Streptococcus pyogenes [7]),MIC (Streptococcus pyogenes [8]),MIC (Haemophilus influenzae [9]),MIC (Staphylococcus aureus [11]),MIC (Staphylococcus aureus [12]),MIC [13],MIC [14],MIC (Streptococcus pyogenes [15]),MIC (Streptococcus pyogenes [16]),MIC (Moraxella catarrhalis [17]),MIC (Klebsiella pneumoniae),MIC (Moraxella catarrhalis [18]),MIC (Escherichia coli),MIC (Pseudomonas aeruginosa),also measured
CC[C@H]1OC(=O)[C@H](C)C(=O)[C@H](C)[C@@H](O[C@@H]2O[C@H](C)C[C@H](N(C)C)[C@H]2O)[C@](C)(OC)C[C@@H](C)C(=O)[C@H](C)[C@H]2N(CCCCc3cnc4ccccc4c3)C(=O)O[C@]12C,0.125 µg/mL,64 µg/mL,0.062 µg/mL,0.062 µg/mL,≤ 0.004 µg/mL,0.062 µg/mL,0.008 µg/mL,0.5 µg/mL,0.5 µg/mL,–,–,–,–,–,–,–,–,–,–,–,MIC (Haemophilus influenzae [10]): 4 µg/mL
CC[C@H]1OC(=O)[C@H](C)C(=O)[C@H](C)[C@@H](O[C@@H]2O[C@H](C)C[C@H](N(C)C)[C@H]2O)[C@](C)(OC)C[C@@H](C)C(=O)[C@H](C)[C@H]2N(CCCSc3cnc4ccccc4c3)C(=O)O[C@]12C,0.125 µg/mL,> 64 µg/mL,0.125 µg/mL,0.125 µg/mL,0.008 µg/mL,0.125 µg/mL,0.016 µg/mL,0.5 µg/mL,16 µg/mL,–,–,–,–,–,–,–,–,–,–,–,MIC (Haemophilus influenzae [10]): 32 µg/mL
CC[C@H]1OC(=O)[C@H](C)C(=O)[C@H](C)[C@@H](O[C@@H]2O[C@H](C)C[C@H](N(C)C)[C@H]2O)[C@](C)(OC)C[C@@H](C)C(=O)[C@H](C)[C@H]2N(CC/C=C/c3cncc4ccccc34)C(=O)O[C@]12C,–,–,–,–,–,–,–,–,–,0.015 µg/mL,64 µg/mL,0.03 µg/mL,64 µg/mL,0.015 µg/mL,64 µg/mL,0.015 µg/mL,64 µg/mL,32 µg/mL,16 µg/mL,32 µg/mL,–
CC[C@H]1OC(=O)[C@H](C)C(=O)[C@H](C)[C@@H](O[C@@H]2O[C@H](C)C[C@H](N(C)C)[C@H]2O)[C@](C)(OC)C[C@@H](C)C(=O)[C@H](C)[C@H]2N(CC/C=C/c3cncc4cc(C)ccc34)C(=O)O[C@]12C,–,–,–,–,–,–,–,–,–,0.06 µg/mL,64 µg/mL,0.06 µg/mL,128 µg/mL,0.015 µg/mL,64 µg/mL,0.015 µg/mL,> 256 µg/mL,32 µg/mL,64 µg/mL,64 µg/mL,–
CC[C@H]1OC(=O)[C@H](C)C(=O)[C@H](C)[C@@H](O[C@@H]2O[C@H](C)C[C@H](N(C)C)[C@H]2O)[C@](C)(OC)C[C@@H](C)C(=O)[C@H](C)[C@H]2N(CC/C=C/c3cncc4ccc(OCc5ccccc5)cc34)C(=O)O[C@]12C,–,–,–,–,–,–,–,–,–,1 µg/mL,8 µg/mL,1 µg/mL,8 µg/mL,0.125 µg/mL,8 µg/mL,1 µg/mL,> 256 µg/mL,4 µg/mL,> 256 µg/mL,> 256 µg/mL,–
CC[C@H]1OC(=O)[C@@](C)(F)C(=O)[C@H](C)[C@@H](O[C@@H]2O[C@H](C)C[C@H](N(C)C)[C@H]2O)[C@](C)(OC)C[C@@H](C)C(=O)[C@H](C)[C@H]2N(CC/C=C/c3cnc4ccccc4c3)C(=O)O[C@]12C,–,–,–,–,–,–,–,–,–,0.015 µg/mL,32 µg/mL,0.015 µg/mL,32 µg/mL,0.015 µg/mL,16 µg/mL,0.015 µg/mL,32 µg/mL,16 µg/mL,8 µg/mL,16 µg/mL,–
CC[C@H]1OC(=O)[C@H](C)C(=O)[C@H](C)[C@@H](O[C@@H]2O[C@H](C)C[C@H](N(C)C)[C@H]2O)[C@](C)(OC)C[C@@H](C)C(=O)[C@H](C)[C@H]2N(CC/C=C/c3cnc4ccccc4c3)C(=O)O[C@]12C,0.125 µg/mL,64 µg/mL,0.062 µg/mL,0.062 µg/mL,≤ 0.004 µg/mL,0.031 µg/mL,≤ 0.004 µg/mL,0.25 µg/mL,1 µg/mL,–,–,–,–,–,–,–,–,–,–,–,MIC (Haemophilus influenzae [10]): 4 µg/mL
CC[C@H]1OC(=O)[C@H](C)C(=O)[C@H](C)[C@@H](O[C@@H]2O[C@H](C)C[C@H](N(C)C)[C@H]2O)[C@](C)(OC)C[C@@H](C)C(=O)[C@H](C)[C@H]2N(CC/C=C/c3cncc4cc(OC)ccc34)C(=O)O[C@]12C,–,–,–,–,–,–,–,–,–,0.06 µg/mL,64 µg/mL,0.015 µg/mL,64 µg/mL,0.015 µg/mL,32 µg/mL,0.015 µg/mL,> 256 µg/mL,8 µg/mL,64 µg/mL,64 µg/mL,–
